ChEMBL document CHEMBL4819017 (Eur J Med Chem, 2021)

Assays:
[1] = Inhibition of PI3K/mTOR in human MCF7 cells assessed as reduction of AKT phosphorylation at Ser473 residue measured after 3 hrs by western blot assay; assay type: cell-based; details: MCF7, 3 h
Method in brief: (§1)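 MCF7 cells treated for 3 h across a dose range, washed and lysed with phosphatase and protease inhibitors. Lysates run on 10% SDS-PAGE and blotted, antibodies incubated overnight at 4 °C.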

[2] = biological target: Phosphatidylinositol 4,5-bisphosphate 3-kinase catalytic subunit gamma isoform (Homo sapiens, UniProt P48736); assay: Inhibition of human p110gamma using PIP2 as substrate in presence of ATP measured by HTRF assay
Phosphatidylinositol 4,5-bisphosphate 3-kinase catalytic subunit gamma isoform, sequence (P48736 whole entry, canonical isoform): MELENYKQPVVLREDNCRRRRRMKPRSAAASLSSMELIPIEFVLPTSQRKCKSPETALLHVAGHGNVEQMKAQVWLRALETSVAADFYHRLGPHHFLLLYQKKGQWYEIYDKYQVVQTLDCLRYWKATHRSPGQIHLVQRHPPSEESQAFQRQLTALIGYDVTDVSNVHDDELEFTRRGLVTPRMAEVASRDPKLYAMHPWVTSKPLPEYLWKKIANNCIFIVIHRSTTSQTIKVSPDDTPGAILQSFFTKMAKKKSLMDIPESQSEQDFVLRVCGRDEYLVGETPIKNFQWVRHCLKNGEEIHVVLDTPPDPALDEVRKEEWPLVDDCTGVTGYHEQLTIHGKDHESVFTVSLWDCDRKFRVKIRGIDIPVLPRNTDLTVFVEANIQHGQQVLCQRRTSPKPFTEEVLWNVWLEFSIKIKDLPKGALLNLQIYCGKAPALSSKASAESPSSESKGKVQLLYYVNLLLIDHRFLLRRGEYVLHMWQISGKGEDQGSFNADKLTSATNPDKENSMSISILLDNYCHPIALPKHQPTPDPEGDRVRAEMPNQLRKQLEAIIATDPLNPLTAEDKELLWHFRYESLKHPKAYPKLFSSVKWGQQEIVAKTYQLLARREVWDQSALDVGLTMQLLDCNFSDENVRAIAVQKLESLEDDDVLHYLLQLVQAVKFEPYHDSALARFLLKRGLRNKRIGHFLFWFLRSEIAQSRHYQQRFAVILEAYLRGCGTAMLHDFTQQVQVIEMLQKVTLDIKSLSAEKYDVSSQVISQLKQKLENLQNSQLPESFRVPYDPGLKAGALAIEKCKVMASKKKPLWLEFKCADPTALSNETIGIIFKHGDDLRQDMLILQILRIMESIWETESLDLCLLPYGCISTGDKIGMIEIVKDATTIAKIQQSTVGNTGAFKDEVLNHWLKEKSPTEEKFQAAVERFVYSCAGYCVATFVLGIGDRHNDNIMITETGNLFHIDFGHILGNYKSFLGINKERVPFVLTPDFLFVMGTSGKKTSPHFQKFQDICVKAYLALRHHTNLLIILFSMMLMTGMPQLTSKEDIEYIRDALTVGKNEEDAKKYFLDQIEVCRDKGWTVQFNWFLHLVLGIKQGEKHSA
Method in brief: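 HTRF PI3-kinase assay with PIP2 at 10 µM. Enzyme and ATP levels (ATP at 50× KM): p110α/p85α 100 pM with 200 µM ATP; p110δ/p85α 100 pM with 200 µM ATP; p110β/p85α 500 pM with 250 µM ATP; p110γ 4 nM with 100 µM ATP. Activity normalized to no-compound control, variable-slope sigmoidal fit. Two independent experiments in duplicate.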

[3] = Inhibition of PI3K/mTOR in human MCF7 cells assessed as reduction of S6 phosphorylation at Ser235/236 residue measured after 3 hrs by western blot assay; assay type: cell-based; details: MCF7, 3 h; method in brief: as §1
[4] = Inhibition of PI3K/mTOR in human MCF7 cells assessed as reduction of P70S6K phosphorylation at Thr389 residue measured after 3 hrs by western blot assay; assay type: cell-based; details: MCF7, 3 h; method in brief: as §1
[5] = tested on: DU-145; assay: Growth inhibition of human DU-145 cells harboring wild type p110alpha and PTEN measured after 72 hrs by Cell titre Glo-luminiscence cell viability assay; assay type: functional
Method in brief: (§2)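 Cells harvested just before confluency and seeded at 4,000 cells/well, then left 24 h before dosing. Serial dilutions from 10 mM DMSO stocks, final DMSO ≤0.5%, each concentration in duplicate.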

[6] = Inhibition of PI3K/mTOR in human U2OS cells assessed as inhibition of AKT1 phosphorylation at Ser473 residue by C-ELISA; assay type: cell-based
Method in brief: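 U2OS osteosarcoma cells grown in 0.1% FBS and serum-stimulated. Endogenous phospho-AKT1 Ser473 quantified by cell-based ELISA with chemiluminescent substrate. Signal plotted against inhibitor concentration and fitted to a sigmoid dose-response curve.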

[7] = Inhibition of PI3K/mTOR in human MCF7 cells assessed as reduction of AKT phosphorylation at Thr308 residue measured after 3 hrs by western blot assay; assay type: cell-based; details: MCF7, 3 h; method in brief: as §1
[8] = tested on: A549; assay: Growth inhibition of human A549 cells harboring wild type p110alpha and PTEN measured after 72 hrs by Cell titre Glo-luminiscence cell viability assay; assay type: functional; method in brief: as §2
[9] = tested on: NCI-H1975; assay: Growth inhibition of human NCI-H1975 cells harboring mutated p110alpha measured after 72 hrs by Cell titre Glo-luminiscence cell viability assay; assay type: functional; method in brief: as §2
[10] = tested on: PC-3; assay: Growth inhibition of human PC-3 cells harboring PTEN inactivation measured after 72 hrs by Cell titre Glo-luminiscence cell viability assay; assay type: functional; method in brief: as §2
[11] = tested on: HT-29; assay: Growth inhibition of human HT-29 cells harboring mutated p110alpha measured after 72 hrs by Cell titre Glo-luminiscence cell viability assay; assay type: functional; method in brief: as §2

## COc1ncc(-c2ccc3nccc(-c4ccnnc4)c3c2)cc1NS(=O)(=O)c1ccc(F)cc1F [OMIPALISIB]
[1]
  EC50: 0.65 nM
[2]
  Ki: 0.51 nM
[3]
  EC50: 0.87 nM
[4]
  EC50: 0.68 nM
[5]
  GI50: 16.3 nM
[6]
  EC50: 0.6 nM
[7]
  EC50: 0.21 nM
[8]
  GI50: 26.6 nM
[9]
  GI50: 14.4 nM
[10]
  GI50: 197 nM
[11]
  GI50: 19.9 nM
